Results taken from ChEMBL document CHEMBL1131054, “Synthesis and structure-activity relationships of 2-pyrazinylcarboxamidobenzoates and beta-ionylideneacetamidobenzoates with retinoidal activity” (1998).

Key:
Assay type in all cases: functional
HL-60 = assay: Percent differentiation of human promyelocytic leukemia (HL60) cells at 10e -6M concentration in culture medium
How it was run: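 HL60 cells in RPMI-1640 with 10% FBS, 2 mM L-glutamine and gentamycin were exposed for 4 days to compound at 10⁻⁶ M final, diluted from a DMSO stock, at 1×10^5 cells/mL. Differentiation was scored by NBT reduction: 30 min at 37 °C with 0.2% NBT plus 200 ng/mL PMA. At least 200 cells were counted by light microscopy, blue cells scored as differentiated.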

P19 [1] = assay: Percent aggregation of mouse embryonal carcinoma (P19) cells 10e-6 M concentration in culture medium
How it was run: (§1)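 P19 mouse embryonal carcinoma cells grown in α-MEM with 7.5% calf serum, 2.5% fetal calf serum and gentamycin at 37 °C, 5% CO2. Cells trypsinized, replated at 2×10^5 cells/mL, dosed from DMSO stock at 10⁻⁶ M final, redosed with fresh medium after 2 days, diluted 3 days later and counted 2 days after that. Read-out is percent of aggregates with neural outgrowth. Run in triplicate.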

P19 [2] = assay: percent aggregation of mouse embryonal carcinoma (P19) cells 10e -6M concentration in culture medium; how it was run: as §1

Row | SMILES | Differentiation (HL-60) | Aggregates (P19 [1]) | Aggregation (P19 [2])
1 | CC1(C)CCC(C)(C)c2nc(C(=O)Nc3cccc(C(=O)O)c3)cnc21 | 2% | 1% | 
2 | CC1(C)CC(C)(C)c2nc(C(=O)Nc3ccc(C(=O)O)c(Cl)c3)cnc21 | 67% | 60% | 
3 | CC1(C)CC(C)(C)c2nc(C(=O)Nc3cccc(C(=O)O)c3)cnc21 | 0% | 0% | 
4 | COc1cc(C(=O)O)ccc1NC(=O)c1cnc2c(n1)C(C)(C)CC2(C)C | 6% | 0% | 
5 | CC1(C)CC(C)(C)c2nc(C(=O)Nc3ccc(C(=O)O)cc3)cnc21 | 46% | 67% | 
6 | COc1cc(C(=O)O)ccc1NC(=O)/C=C(C)/C=C/C1=C(C)CCCC1(C)C | 9% | 2% | 
7 | COC(=O)c1ccc(NC(=O)c2cnc3c(n2)C(C)(C)CC3(C)C)cc1Cl | 69% | 50% | 
8 | CC1=C(/C=C/C(C)=C/C(=O)N(C)c2ccc(C(=O)O)cc2)C(C)(C)CCC1 | 4% | 1% | 
9 | CC1=C(/C=C/C(C)=C/C(=O)Nc2ccc(C(=O)O)cc2)C(C)(C)CCC1 | 79% | 68% | 
10 | COC(=O)c1ccc(N(C)C(=O)c2cnc3c(n2)C(C)(C)CC3(C)C)cc1 | 7% | 0% | 
11 | CN(C(=O)c1cnc2c(n1)C(C)(C)CCC2(C)C)c1ccc(C(=O)O)cc1 | 15% | 0% | 
12 | COC(=O)c1ccc(Cl)c(NC(=O)c2cnc3c(n2)C(C)(C)CCC3(C)C)c1 | 7% | 0% | 
13 | COC(=O)c1ccc(NC(=O)c2cnc3c(n2)C(C)(C)CCC3(C)C)cc1Cl | 47% | 74% | 
14 | COC(=O)c1cccc(NC(=O)c2cnc3c(n2)C(C)(C)CC3(C)C)c1 | 0% | 2% | 
15 | COC(=O)c1ccc(Cl)c(NC(=O)c2cnc3c(n2)C(C)(C)CC3(C)C)c1 | 4% | 0% | 
16 | COC(=O)c1cc(NC(=O)c2cnc3c(n2)C(C)(C)CC3(C)C)cc(C(=O)OC)c1 | 4% | 1% | 
17 | COC(=O)c1ccc(OC)c(NC(=O)c2cnc3c(n2)C(C)(C)CCC3(C)C)c1 | 0% | 0% | 
18 | COC(=O)c1cccc(NC(=O)c2cnc3c(n2)C(C)(C)CCC3(C)C)c1 | 6% | 0% | 
19 | CC1(C)CCC(C)(C)c2nc(C(=O)Oc3ccc(C(=O)O)cc3)cnc21 | 47% |  | 0%
20 | COc1ccc(C(=O)O)cc1NC(=O)c1cnc2c(n1)C(C)(C)CC2(C)C | 3% | 0% | 
21 | COC(=O)c1ccc(NC(=O)c2cnc3c(n2)C(C)(C)CCC3(C)C)cc1 | 76% | 75% | 
22 | COC(=O)c1ccc(NC(=O)c2cnc3c(n2)C(C)(C)CC3(C)C)cc1 | 43% | 52% | 
23 | CC1(C)CC(C)(C)c2nc(C(=O)Nc3cc(C(=O)O)cc(C(=O)O)c3)cnc21 | 2% | 2% | 
24 | COc1cc(C(=O)O)ccc1NC(=O)c1cnc2c(n1)C(C)(C)CCC2(C)C | 30% | 0% | 
25 | COC(=O)c1cc(NC(=O)c2cnc3c(n2)C(C)(C)CCC3(C)C)cc(C(=O)OC)c1 | 2% | 0% | 
26 | COC(=O)c1ccc(NC(=O)c2cnc3c(n2)C(C)(C)CC3(C)C)c(OC)c1 | 13% | 0% | 
27 | COC(=O)c1ccc(OC)c(NC(=O)c2cnc3c(n2)C(C)(C)CC3(C)C)c1 | 1% | 0% | 
28 | CC1(C)CCC(C)(C)c2nc(C(=O)Nc3ccc(C(=O)O)cc3)cnc21 | 73% | 70% | 
29 | CC1(C)CC(C)(C)c2nc(C(=O)Nc3cc(C(=O)O)ccc3Cl)cnc21 | 20% | 2% | 
30 | CC1=C(/C=C/C(C)=C/C=C/C(C)=C/C(=O)O)C(C)(C)CCC1 [TRETINOIN] | 91% |  | 86%
